Assay results taken from ChEMBL document CHEMBL1124399, “Synthesis and structure-activity studies of some disubstituted phenylisoxazoles against human picornavirus” (J Med Chem, 1989).
In brackets after ≈: the same amount, converted by molar mass. Several values for one entry are separate records, joined by “and”; a condition that tells them apart may be missing. Equal entries are not always repeated. Activity calls are given as the source filed them. The rule behind the calls is not given here.

Tests used:
[1] = test system: Enterovirus; test: Minimum inhibitory concentration against rhinovirus serotype 6.; format: functional
Method in brief: (§1)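 Rhinovirus minimum inhibitory concentration (MIC) determined in a plaque reduction assay in cell culture, testing each serotype separately.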

[2] = test system: Enterovirus; test: Concentration required to inhibit 80 percent rhinovirus cell culture; format: functional
Method in brief: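 MIC80 is the concentration that inhibits 80% of the rhinovirus serotypes tested. It is derived from per-serotype MICs measured by plaque reduction assay.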

[3] = test system: Enterovirus; test: Minimum inhibitory concentration against rhinovirus serotype 41; format: functional; method in brief: as §1
[4] = test system: Enterovirus; test: (§2) In vitro anti-rhinovirus activity was measured as maximum testable levels - highest concentration of compound which causes no apparent effect on the cell monolayers; format: functional
[5] = test system: Enterovirus; test: Minimum inhibitory concentration against rhinovirus serotype 50; format: functional; method in brief: as §1
[6] = test system: Enterovirus; test: Minimum inhibitory concentration against rhinovirus serotype 15; format: functional; method in brief: as §1
[7] = test system: Enterovirus; test: Minimum inhibitory concentration against rhinovirus serotype 30; format: functional; method in brief: as §1
[8] = test system: Enterovirus; test: Minimum inhibitory concentration against rhinovirus serotype 86; format: functional; method in brief: as §1
[9] = test system: Enterovirus; test: Minimum inhibitory concentration against rhinovirus serotype 1A; format: functional; method in brief: as §1
[10] = test system: Enterovirus; test: In vitro anti-rhinovirus activity was measured as mean MIC for five serotypes, HRV-1A, -2, -22, -41, and -50; format: functional
Method in brief: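 Mean of plaque-reduction-assay MICs across five rhinovirus serotypes (HRV-1A, -2, -22, -41, -50), chosen to represent a range of sensitivity to this compound class.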

[11] = test system: Enterovirus; test: Minimum inhibitory concentration against rhinovirus serotype 21.; format: functional; method in brief: as §1
[12] = test system: Enterovirus; test: Minimum inhibitory concentration against rhinovirus serotype 89; format: functional; method in brief: as §1
[13] = test system: Enterovirus; test: Minimum inhibitory concentration against rhinovirus serotype 67; format: functional; method in brief: as §1
[14] = test system: Enterovirus; test: as §2; format: functional; remark: listed apart in the source
[15] = test system: Enterovirus; test: Minimum inhibitory concentration against rhinovirus serotype 1B.; format: functional; method in brief: as §1
[16] = test system: Enterovirus; test: Minimum inhibitory concentration against rhinovirus serotype 14; format: functional; method in brief: as §1
[17] = test system: Enterovirus C; test: In vitro activity against polioviurs-1 (Mahoney); format: functional
[18] = test system: Echovirus; test: In vitro activity against echovirus-9 (Barty); format: functional
[19] = test system: Coxsackievirus; test: In vitro activity against coxsackie A- 9; format: functional
[20] = test system: Echovirus; test: In vitr oactivity against echovirus-3; format: functional
[21] = test system: Coxsackievirus; test: In vitro activity against coxsackie A-2; format: functional
[22] = test system: Echovirus; test: In vitro activity of the compound against echovirus-12
[23] = test system: Echovirus; test: In vitro activity against echovirus-3; format: functional
[24] = test system: Coxsackievirus; test: In vitro activity against coxsackie A- 21; format: functional
[25] = test system: Coxsackievirus; test: In vitro activity against coxsackie A- 11; format: functional
[26] = test system: Enterovirus C; test: In vitro activity against coxsackie A- 4; format: functional
[27] = test system: Enterovirus; test: Estimation by using phi 21 in combination with log P of compound 13 determined via RPHPLC-retention time procedure; format: functional
Method in brief: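 Values estimated by adding substituent π constants to the measured log P of a reference analogue. That reference log P came from reversed-phase HPLC retention times, with mobile phase at pH 7.4 and n = 3.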

[28] = test system: Enterovirus C; test: In vitro activity against polioviurs-2 (Lansing); format: functional
[29] = test system: Echovirus; test: In vitro activity against echovirus-12
[30] = test system: Coxsackievirus; test: In vitro activity against coxsackie B-2; format: functional
[31] = test system: Echovirus; test: In vitro activity against echovirus-4; format: functional
[32] = test system: Coxsackievirus; test: In vitro activity against coxsackie A- 21
[33] = test system: Echovirus; test: In vitro activity against echovirus-30
[34] = test system: Enterovirus; test: Minimum inhibitory concentration against rhinovirus serotype 25; format: functional; method in brief: as §1
[35] = test system: Enterovirus; test: Minimum inhibitory concentration against rhinovirus serotype 1B; format: functional; method in brief: as §1

SMILES	MIC80 [2] [µM]	MIC [3] [µM]	MIC [4] [µM]	MIC [5] [µM]	MIC ([6]; Enterovirus, read-out: MIC) [µM]	MIC ([7]; Enterovirus, read-out: MIC) [µM]	MIC [8] [µM]	MIC [9] [µM]	MIC [10] [µM]	MIC [11]	MIC ([11]; Enterovirus, read-out: MIC) [µM]	MIC [12]	MIC ([13]; Enterovirus, read-out: MIC) [µM]	MIC ([14]; Enterovirus, read-out: MIC) [µM]	other results
Cc1cc(CCCCCOc2c(C)cc(C3=NCCO3)cc2C)on1	1.3 (≈ 0.445 µg/mL)	1.6 (≈ 0.548 µg/mL)	0.8 (≈ 0.274 µg/mL)	0.2 (≈ 0.0685 µg/mL)	0.4 (≈ 0.137 µg/mL)	0.2 (≈ 0.0685 µg/mL)	0.05 (≈ 0.0171 µg/mL)	0.02 (≈ 0.00685 µg/mL)	0.78 (≈ 0.267 µg/mL)	0.5 µM (≈ 0.171 µg/mL)	0.7 (≈ 0.24 µg/mL)	–	–	–	MIC [1]: 1.2 µM (≈ 0.411 µg/mL); MIC ([1]; Enterovirus, read-out: MIC): 2.4 µM (≈ 0.822 µg/mL)
Cc1cc(CCCCCOc2c(Cl)cc(C3=NCCO3)cc2[N+](=O)[O-])on1	0.5 (≈ 0.197 µg/mL)	3 (≈ 1.18 µg/mL)	1.4 (≈ 0.551 µg/mL)	0.2 (≈ 0.0788 µg/mL)	0.2 (≈ 0.0788 µg/mL)	0.05 (≈ 0.0197 µg/mL)	0.4 (≈ 0.158 µg/mL)	0.07 (≈ 0.0276 µg/mL)	1.35 (≈ 0.532 µg/mL)	–	–	0.02 µM (≈ 0.00788 µg/mL)	0.3 (≈ 0.118 µg/mL)	–	–
Cc1cc(CCCCCOc2c(Cl)cc(C3=NCCO3)cc2C(F)(F)F)on1	1.3 (≈ 0.542 µg/mL)	0.8 (≈ 0.333 µg/mL)	0.5 (≈ 0.208 µg/mL)	0.2 (≈ 0.0834 µg/mL)	0.4 (≈ 0.167 µg/mL)	0.2 (≈ 0.0834 µg/mL)	1.3 (≈ 0.542 µg/mL)	0.2 (≈ 0.0834 µg/mL)	0.54 (≈ 0.225 µg/mL)	–	–	0.05 µM (≈ 0.0208 µg/mL)	1 (≈ 0.417 µg/mL)	–	–
CCc1cc(C2=NCCO2)cc(C)c1OCCCCCc1cc(C)no1	–	–	–	–	–	–	–	–	5.18 (≈ 1.85 µg/mL)	–	–	–	–	35 (≈ 12.5 µg/mL)	–
Cc1cc(CCCCCOc2c(Cl)cc(C3=NCCO3)cc2C(C)(C)C)on1	–	–	–	–	–	–	–	–	–	–	–	–	–	12.4 (≈ 5.02 µg/mL)	–
Cc1cc(CCCCCOc2c(C)cc(C3=NCCO3)cc2Cl)on1	0.9 (≈ 0.327 µg/mL)	1.9 (≈ 0.689 µg/mL)	0.7 (≈ 0.254 µg/mL)	0.7 (≈ 0.254 µg/mL)	0.6 (≈ 0.218 µg/mL)	–	–	0.04 (≈ 0.0145 µg/mL)	0.92 (≈ 0.334 µg/mL)	–	0.2 (≈ 0.0726 µg/mL)	–	–	–	MIC ([1]; Enterovirus, read-out: MIC): 0.06 µM (≈ 0.0218 µg/mL); MIC [15]: 0.6 µM (≈ 0.218 µg/mL); MIC ([15]; Enterovirus, read-out: MIC): 0.4 µM (≈ 0.145 µg/mL); MIC [16]: 0.6 µM (≈ 0.218 µg/mL)
Cc1cc(CCCCCOc2c(Cl)cc(C3=NCCO3)cc2Cl)on1 [WIN-54954]	0.3 (≈ 0.115 µg/mL)	0.9 (≈ 0.345 µg/mL)	–	2.6 (≈ 0.997 µg/mL)	0.3 (≈ 0.115 µg/mL)	0.09 (≈ 0.0345 µg/mL)	0.02 (≈ 0.00767 µg/mL)	0.02 (≈ 0.00767 µg/mL)	0.7 (≈ 0.268 µg/mL)	–	0.3 (≈ 0.115 µg/mL)	–	0.02 (≈ 0.00767 µg/mL)	–	MIC [17]: 0.65 µM (≈ 0.249 µg/mL); MIC [18]: 2.6 µM (≈ 0.997 µg/mL); MIC ([15]; Enterovirus, read-out: MIC): 0.2 µM (≈ 0.0767 µg/mL); MIC [19]: 13.2 µM (≈ 5.06 µg/mL); MIC [20]: 1.4 µM (≈ 0.537 µg/mL); MIC [21]: 8.6 µM (≈ 3.3 µg/mL); MIC [22]: 0.03 µM (≈ 0.0115 µg/mL); MIC [23]: 0.18 µM (≈ 0.069 µg/mL); MIC [24]: 0.21 µM (≈ 0.0805 µg/mL); MIC [25]: 4.8 µM (≈ 1.84 µg/mL); MIC [26]: 1.4 µM (≈ 0.537 µg/mL); MIC [27]: 0.7 µM; MIC [28]: 0.55 µM (≈ 0.211 µg/mL); MIC [29]: 16.2 µM (≈ 6.21 µg/mL); MIC [30]: 0.13 µM (≈ 0.0498 µg/mL); MIC [31]: 0.39 µM (≈ 0.149 µg/mL); MIC [32]: 0.008 µM (≈ 0.00307 µg/mL); MIC [33]: 0.08 µM (≈ 0.0307 µg/mL)
Cc1cc(CCCCCOc2c(Cl)cc(C3=NCCO3)cc2Br)on1	0.5 (≈ 0.214 µg/mL)	1.8 (≈ 0.77 µg/mL)	0.6 (≈ 0.257 µg/mL)	0.09 (≈ 0.0385 µg/mL)	0.4 (≈ 0.171 µg/mL)	0.08 (≈ 0.0342 µg/mL)	0.02 (≈ 0.00855 µg/mL)	0.04 (≈ 0.0171 µg/mL)	0.61 (≈ 0.261 µg/mL)	0.2 µM (≈ 0.0855 µg/mL)	0.3 (≈ 0.128 µg/mL)	–	–	–	–
Cc1cc(CCCCCOc2c(Br)cc(C3=NCCO3)cc2Br)on1	1.3 (≈ 0.614 µg/mL)	2.1 (≈ 0.992 µg/mL)	0.6 (≈ 0.283 µg/mL)	–	–	0.4 (≈ 0.189 µg/mL)	–	0.1 (≈ 0.0472 µg/mL)	0.63 (≈ 0.297 µg/mL)	–	0.3 (≈ 0.142 µg/mL)	–	–	–	MIC [6]: 0.04 µM and 0.1 µM; MIC [7]: 0.2 µM (≈ 0.0944 µg/mL)
Cc1cc(CCCCCOc2c(F)cc(C3=NCCO3)cc2F)on1	1.9 (≈ 0.666 µg/mL)	2.3 (≈ 0.806 µg/mL)	2.7 (≈ 0.946 µg/mL)	0.1 (≈ 0.035 µg/mL)	0.5 (≈ 0.175 µg/mL)	–	–	0.13 (≈ 0.0455 µg/mL)	2.69 (≈ 0.942 µg/mL)	–	0.08 (≈ 0.028 µg/mL)	–	0.12 (≈ 0.042 µg/mL)	–	MIC [1]: 1.1 µM (≈ 0.385 µg/mL); MIC [34]: 6.6 µM (≈ 2.31 µg/mL); MIC [7]: 0.5 µM and 0.2 µM; MIC [13]: 0.1 µM (≈ 0.035 µg/mL)
COc1cc(C2=NCCO2)cc(OC)c1OCCCCCc1cc(C)no1	13.4 (≈ 5.02 µg/mL)	12.6 (≈ 4.72 µg/mL)	7.7 (≈ 2.88 µg/mL)	–	0.6 (≈ 0.225 µg/mL)	–	–	6.2 (≈ 2.32 µg/mL)	9.9 (≈ 3.71 µg/mL)	–	13.4 (≈ 5.02 µg/mL)	–	14.7 (≈ 5.5 µg/mL)	33.4 (≈ 12.5 µg/mL)	MIC [14]: 16.7 µM (≈ 6.25 µg/mL)
Cc1cc(CCCCCOc2c(Br)cc(C3=NCCO3)cc2[N+](=O)[O-])on1	0.7 (≈ 0.307 µg/mL)	1.6 (≈ 0.701 µg/mL)	1.2 (≈ 0.526 µg/mL)	0.2 (≈ 0.0877 µg/mL)	0.5 (≈ 0.219 µg/mL)	0.2 (≈ 0.0877 µg/mL)	–	0.1 (≈ 0.0438 µg/mL)	1.16 (≈ 0.508 µg/mL)	0.6 µM (≈ 0.263 µg/mL)	0.5 (≈ 0.219 µg/mL)	0.03 µM (≈ 0.0131 µg/mL)	–	–	MIC ([15]; Enterovirus, read-out: MIC): 0.3 µM (≈ 0.131 µg/mL); MIC [35]: 0.7 µM (≈ 0.307 µg/mL)
Cc1cc(CCCCCOc2ccc(C3=NCCO3)cc2)on1	7 (≈ 2.2 µg/mL)	15 (≈ 4.72 µg/mL)	5.2 (≈ 1.63 µg/mL)	–	1.5 (≈ 0.472 µg/mL)	0.3 (≈ 0.0943 µg/mL)	–	1.1 (≈ 0.346 µg/mL)	5.16 (≈ 1.62 µg/mL)	inactive	1.2 (≈ 0.377 µg/mL)	inactive	0.4 (≈ 0.126 µg/mL)	9.9 (≈ 3.11 µg/mL)	MIC [1]: 0.9 µM (≈ 0.283 µg/mL); MIC ([1]; Enterovirus, read-out: MIC): 0.7 µM (≈ 0.22 µg/mL); MIC [14]: 7 µM (≈ 2.2 µg/mL)
